Only some compounds are listed: those with a hit (about 0.92% of all), similar ones and a draw of the others.
FN deposition inh – fibronectin deposition inhibition | hit rate 0.086% among 350,000 | AID 743247 | inhibition, % at 12.6 µM | AH1F fibroblasts, Alexa488-fibronectin deposition fluorescence, overnight;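 active means mean inhibition across replicates of 30% or more, regardless of how many single replicates reach that level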;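 further: positive control wells lacked labelled fibronectin entirely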
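Material: AH1F fibroblast monolayer depositing Alexa488-labelled fibronectin into matrix / Amount: 10000 AH1F cells per well / Signal: fluorescence 485/525 nm / Medium: DMEM, 2% serum / Compound: single dose, pinned / Incubation: 1 h cell adhesion before compound, then overnight fibronectin incubation / Reagent: Alexa488-FN, 24 nM final / Read-out: inhibition of fibronectin deposition signal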
RAD54 inh – blocks human RAD54 Holliday junction branch migration. Q92698. FAM/BHQ fluorescence. inhibition, % at 10.4 µM. hit rate 0.14% among 360,000;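 active means mean normalized replicate activity at least 40 and at least half of replicates scoring 40 or more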;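 further: 0% = median of neutral control wells and 100% = median of positive control wells; inhibitors cause a drop in the FAM fluorescence signal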
RAD52 inh – RAD52 (human) annealing inhibition | P43351 | recombinant RAD52 DNA annealing, FRET fluorescence | inhibition, % at 18.7 µM | hit rate 0.46% among 360,000 | AID 651710;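 active means every replicate showing at least 50% inhibition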
Target sequence (P43351 whole entry, looked up): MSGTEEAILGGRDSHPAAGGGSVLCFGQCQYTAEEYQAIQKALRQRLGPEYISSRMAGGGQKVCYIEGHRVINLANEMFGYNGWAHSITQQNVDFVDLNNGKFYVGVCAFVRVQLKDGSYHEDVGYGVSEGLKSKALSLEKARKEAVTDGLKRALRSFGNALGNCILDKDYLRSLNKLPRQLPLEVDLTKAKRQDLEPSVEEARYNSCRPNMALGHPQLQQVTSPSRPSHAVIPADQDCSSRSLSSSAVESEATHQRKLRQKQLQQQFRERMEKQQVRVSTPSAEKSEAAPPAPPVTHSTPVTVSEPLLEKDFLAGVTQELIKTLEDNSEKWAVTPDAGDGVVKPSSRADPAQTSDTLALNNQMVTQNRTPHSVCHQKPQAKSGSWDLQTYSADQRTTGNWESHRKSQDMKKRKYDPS
AF4-AF9 inh – MLL-AF4/AF9 protein interaction inhibition; AlphaScreen, biotin-AF4 peptide binding to FLAG-AF9; hit rate 0.47% among 350,000; P42568; inhibition, % at 10 µM;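 active means every replicate reaching a set inhibition limit, whatever the replicate mean, cut at about 25% in these data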;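 further: 0% = plate neutral control median and 100% = total signal loss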
Glyco luc inh – blocks N-linked glycosylation in D54 reporter cells. D54 ERlucT glycosylation luciferase reporter, 24 h; percent of 100 nM tunicamycin response. reporter increase, % at 12.5 µM. hit rate 0.23% among 360,000. AID 588692;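 active means mean luciferase reporter signal, scaled so untreated is 0 and the glycosylation-blocking control 100, at or above a set limit in every replicate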;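 further: luciferase carries N-glycosylation sites so blocking glycosylation raises the light; 0% = median of neutral control wells and 100% = median of 100 nM tunicamycin wells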
* = called active by the depositor; · = not tested or not shown; ! = not active in a repeat.

SMILES	FN deposition inh	RAD54 inh	RAD52 inh	AF4-AF9 inh	Glyco luc inh
COc1ccc(-c2ccc(C(c3c(C)[nH][nH]c3=O)c3c(C)[nH][nH]c3=O)o2)c([N+](=O)[O-])c1	-9	·	-2	-1	34*
COCC(=O)N1CC(=O)N2[C@@H](CO)[C@@H](c3ccc(C#CC4CCCCC4)cc3)[C@@H]2C1	·	·	-8	0	·
CCOc1ccccc1CNC(=O)CCCc1cn(C)c2ccccc12	-5	-7	-14	49*	0
O=C(Nc1ccccc1)[C@@H]1[C@@H](CO)[C@@H]2Cn3c(cccc3=O)[C@@H]2N1CC1CC1	·	-1	2	-2	·
COc1ccc2c3c([nH]c2c1)[C@H](CO)N(C(=O)NC(C)C)CC31CN(Cc2ccc(F)cc2)C1	-2	·	19	31*	·
CCC(=O)N1[C@@H](CO)[C@@H](c2ccccc2)C12CN(Cc1ccccc1Cl)C2	-3	·	-10	1	·
Cc1c(F)cccc1NC(=O)CCCCCC1NC(=O)NC1C (centres undefined)	-15	3	-8	90*	3
Cc1onc(-c2c(Cl)cccc2Cl)c1C(=O)N[C@@H]1C(=O)N2[C@@H]1SC(C)(C)[C@@H]2C(=O)O	2	0	-4	-2	31*!
O=C(C[C@@H]1CC[C@H]2[C@@H](COC[C@@H](O)CN2S(=O)(=O)c2ccccc2)O1)Nc1ccc(-c2ccccc2)cc1	-4	-3	0	-3	·
CN1c2ccc(C#Cc3ccccc3F)cc2[C@H]2[C@H](CCN2C(=O)c2cnccn2)[C@H]1CO	-9	7	-19	15	·
COc1cccc(S(=O)(=O)Nc2ccc3c(c2)[C@H]2C[C@@H](CC(=O)NC4CCCCC4)O[C@H](CO)[C@H]2O3)c1	·	-29	67*	22	·
COC(=O)C1=C(C)N(Cc2cccc(C(F)(F)F)c2)C(=NCc2ccc(C(F)(F)F)cc2)NC1c1ccc(C(F)(F)F)cc1 (centres undefined)	-7	·	-18	·	·
COc1ccc(C(=O)/C=C2/C(=O)Nc3ccccc32)c(OC)c1	1	·	-3	1	33*
Cc1cc(NCCCN2CCOCC2)n2c(nc3ccccc32)c1C#N	8	53*	·	·	3
O=[N+]([O-])c1ccccc1C=NNC(=S)NN=Cc1ccccc1[N+](=O)[O-]	·	-2	-20	2	28*
O=C(C[C@H]1CC[C@@H]2[C@H](COC[C@@H](O)CN2S(=O)(=O)c2cccc(Cl)c2)O1)NC1CCCC1	-2	-10	40	26*	·
C[C@H](CO)N1C[C@H](C)[C@H](CN(C)C(=O)CN(C)C)Oc2cc(-c3ccc(C#N)cc3)ccc2S1(=O)=O	-7	25	22	-1	·
O=C(C[C@H]1C[C@@H]2c3cc(NC(=O)c4ccc5c(c4)OCO5)ccc3O[C@@H]2[C@H](CO)O1)NC1CCCCC1	·	8	2	1	·
CN1OC[C@@H]2CN(S(=O)(=O)c3ccccc3)[C@H](c3ccc(N4CCCCC4)cc3)C[C@@H]21	1	-1	-37	5	4
CN(C)S(=O)(=O)c1ccc(N2CCCC2)c(C(=O)Nc2nc3c(ccc4ccccc43)s2)c1	12	-4	·	·	-3
COc1cc(/C=C2/C(=O)N(C)C(=S)N2C)ccc1OCc1cccc(F)c1	-7	-2	-204	2	34*
C[C@@H]1CN([C@H](C)CO)C(=O)CCCn2cc(nn2)CO[C@@H]1CN(C)C(=O)Nc1ccc(N2CCN(C)CC2)cc1	2	2	3	2	·
N#Cc1ccc(-c2ccc([C@@H]3[C@@H]4CN(S(=O)(=O)c5ccc(-c6ccccc6)cc5)C[C@H]3N4)cc2)cc1	1	·	79*	-2	·
COc1ccc(C2c3cc(OC)c(OC)cc3CCN2C(=O)c2ccccc2)cc1OC (centres undefined)	3	-6	-12	7	0
Cc1ccc(C(=O)C[n+]2ccc(Cc3ccccc3)cc2)cc1	-1	·	-5	0	-7
SMILES	FN deposition inh	RAD54 inh	RAD52 inh	AF4-AF9 inh	Glyco luc inh
CCNC(=O)C[C@H]1CC[C@H]2[C@@H](COc3ccc(NC(=O)c4cccc(OC)c4)cc3C(=O)N2C)O1	-9	-2	5	-1	·
Cc1ccc(S(=O)(=O)N(C)C[C@@H]2Oc3ccc(NC(=O)Nc4c(C)noc4C)cc3CC(=O)N([C@@H](C)CO)C[C@@H]2C)cc1	·	55*	5	2	·
O=c1c2ccccc2oc2cc(NCCCn3ccnc3)ccc12	-16	18	-11	-36	-9
CC(C)NC(=O)Nc1ccc2c(c1)C(=O)N(C)[C@@H]1CC[C@H](CC(=O)Nc3ccccc3)O[C@H]1CO2	-1	-8	2	-17	·
Nc1nc(SCc2ccccc2)c2ncn(C3OC(CO)C(O)C3O)c2n1 (centres undefined)	·	8	-6	-66	2
O=C(C[C@H]1CC[C@H]2[C@@H](COC[C@@H](O)CN2C(=O)Nc2ccc(F)cc2)O1)NCCc1ccccc1	-6	7	3	-1	·
CO[C@H]1CN(C)C(=O)c2cc(NC(=O)NC(C)C)ccc2OC[C@@H](C)N(Cc2ccc(-c3ccccn3)cc2)C[C@@H]1C	5	1	19	4	·
COc1ccc2sc(N(CCN(C)C)C(=O)/C=C/c3cccs3)nc2c1	13	·	12	33*	-2
C#Cc1ccc([C@H]2C=C(C(=O)NCc3nc4ccccc4[nH]3)O[C@@H](OCCCCO)C2)cc1	·	-2	-42	-2	·
COc1cc(OC)c2c(-c3ccccc3)cc(=O)oc2c1C(CCN1CCOCC1)c1ccc2c(c1)OCO2 (centres undefined)	5	-12	40	5	-8
CCCC#Cc1ccc2c(c1)[C@@H]1[C@@H](CCN1C(=O)C1CCC1)[C@@H](CO)N2	2	·	·	·	·
O=[N+]([O-])c1ccc(S(=O)Cc2ccccc2)c([N+](=O)[O-])c1 (centres undefined)	37*	·	-5	0	-14
COc1ccc(NC(=O)N(C)C[C@@H]2OCCCC[C@@H](C)Oc3ccc(NS(=O)(=O)c4ccccc4)cc3C(=O)N([C@H](C)CO)C[C@@H]2C)cc1	6	3	85*	-1	·
Cc1ccccc1S(=O)(=O)N1[C@@H]2CNC[C@H]1C2c1ccc(/C=C/c2ccccc2)cc1 (some centres undefined)	0	·	51*!	1	·
O=C(NCc1ccccc1Br)c1cccc2c1C(=O)c1ccc(-c3ccc(OC(F)(F)F)cc3)cc1S2(=O)=O	·	11	·	·	156*
COc1ccc(-c2ccc3c(c2)S(=O)(=O)c2cccc(C(=O)NCc4ccccc4Cl)c2C3=O)cc1OC	-1	-3	-13	4	-6
COc1cc(N)c(Br)cc1C(=O)O	·	0	-6	-3	1
Cn1nc(C(F)(F)F)c(/C=N/OC(=O)c2ccccc2Cl)c1SCc1ccc(Cl)cc1	-23	1	·	·	61*

Screening data deposited in PubChem by Broad Institute.
